The record followed here is ChEMBL document CHEMBL4513216, “Probing the Open Global Health Chemical Diversity Library for Multistage-Active Starting Points for Next-Generation Antimalarials” (ACS Infect Dis, 2020).

This data set can be described thus: Toxicity liver stage against HepG2, at 10uM. Type of data set: cell-based. Details: test concentration 10 uM, cell line HepG2-A16-CD81EGFP. The note with it: human, HepG2-A16-CD81EGFP cells; read-out: INHIBITION
Summed up:
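Uninfected HepG2-A16-CD81EGFP cells, 3 × 10^3 per well, 1536-well, plated on prespotted compound at 10 μM final, parasite-free screening media added to match infected plates; puromycin 10 μM positive, DMSO 0.5% negative; run in parallel with 48 h PbLuc assay at 37 °C, 5% CO2; viability by CellTiter-Glo luminescence, normalized to controls.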
As to `CCN(CC(=O)Nc1cc(Cl)ccc1C)C(=O)c1ccc(=O)[nH]n1`, the cytotoxicity at 10 µM was -0.898%.

As for `Cc1cc(C2CCCN(C(=O)c3cnccn3)C2)ccn1` (configuration not stated), the cytotoxicity at 10 µM came out at 0.204%.

In the case of `c1cncc(COCc2nnc3n2CCN(Cc2ccsc2)C3)c1`, the cytotoxicity at 10 µM was -21.6%.

`COCC1COCCC12CCN(S(=O)(=O)c1ccc(C)cc1)CC2` (configuration not stated): the cytotoxicity at 10 µM was found to be 4.79%.

For the compound `COc1ccc(OC)c2c(C)cc(N(C)CCCO)nc12`, the cytotoxicity at 10 µM amounted to 7.17%.

Regarding `COc1cccc(N2CCN(C(=O)C(O)c3cccc(Cl)c3)CC2=O)c1` (configuration not stated), the cytotoxicity at 10 µM is -11.2%.

Take `Cc1csc(C2CCCCN2C(=O)CN(C)C2CC2)n1` (configuration not stated): the cytotoxicity at 10 µM was -1.9%.

With `O=C(Nc1cccc(CNCc2cccs2)c1)C1CCCC1`, the cytotoxicity at 10 µM is -4.59%.

In the case of `CCOc1c(CNC2CSCCSC2)cccc1OC`, the cytotoxicity at 10 µM was found to be 10.8%.

For `Cc1nn(C)c2c(N3CCSCC3)nc(C3CC3)nc12`, the cytotoxicity at 10 µM stood at 7.29%.

As for `O=C(CCCn1cncn1)N1CCCC1c1noc(C2CC2)n1` (configuration not stated), the cytotoxicity at 10 µM is -31.5%.

With `CC(=O)c1csc(-c2csc(Cn3ccc(=O)[nH]c3=O)n2)c1`, the cytotoxicity at 10 µM was determined as 5.39%.

`COc1ccnc(N(C)Cc2ccccc2O)n1`: the cytotoxicity at 10 µM was found to be 2.29%.

In the case of `O=C(CC1CC1)N1CCn2cc(Cn3cccn3)nc2C1`, the cytotoxicity at 10 µM was -78.5%.

With `Cc1cc(-c2nc(C3(NC(=O)OC(C)(C)C)CCC3)no2)on1`, the cytotoxicity at 10 µM was found to be 5.98%.

For `CN(Cc1cnn(C)c1)C(=O)NC1CCS(=O)(=O)C1` (configuration not stated), the cytotoxicity at 10 µM is -14.4%.

In the case of `Cc1cc(NC(=O)C(C)N2CCN(c3nccs3)CC2)on1` (configuration not stated), the cytotoxicity at 10 µM was -12.6%.

As to `Cc1cc(C)n(CC(C)NC(=O)C2(c3ccccc3F)CC2)n1` (configuration not stated), the cytotoxicity at 10 µM is -0.844%.

Consider `Cn1ccnc1CN1CC[C@@H]2[C@@H](CCC(=O)N2CCc2c[nH]cn2)C1`, for which the cytotoxicity at 10 µM is -5.68%.

As to `CCC(C)(CC(=O)OC)NC(=O)c1ccc2[nH]ccc2c1` (configuration not stated), the cytotoxicity at 10 µM was -2.8%.

With `Fc1cnc(N2C[C@@H]3C[C@@H](c4nc(C5CC5)cs4)O[C@@H]3C2)nc1`, the cytotoxicity at 10 µM worked out at 22.8%.

On to `CS(=O)(=O)c1ccc(CN2C[C@@H]3CC[C@H]2CN(c2ncccn2)C3)cc1`, for which the cytotoxicity at 10 µM was found to be 0.345%.

As to `COCc1ccccc1CNC(=O)CN1CCC2(CCOC2)C1` (configuration not stated), the cytotoxicity at 10 µM is -61%.

On to `O=C1NC[C@@]2(C(=O)O)CN(Cc3cccc(CN4CCOCC4)c3)C[C@@H]12`, for which the cytotoxicity at 10 µM is -7.98%.

For `CN(CC(=O)N1CCOCC(CO)C1)Cc1ccc(F)cc1` (configuration not stated), the cytotoxicity at 10 µM is -2.82%.

As for `CCN(CC)C1CCN(C(=O)NCc2cccc(-n3cccn3)c2)C1` (configuration not stated), the cytotoxicity at 10 µM came out at 5.79%.

With `Cc1cc(CN2CCN(S(=O)(=O)c3c(C)c(Cl)cc(C)c3Cl)CC2)on1`, the cytotoxicity at 10 µM was -8.87%.

As for `Cc1ccccc1C(C(=O)O)N(C)CC1CCOCC1` (configuration not stated), the cytotoxicity at 10 µM was 3.88%.

On to `O=C(Nc1cccc(N2CCCC2)c1)N[C@H](CCO)c1ccccc1`, for which the cytotoxicity at 10 µM is -4.52%.

Regarding `COc1cccc(CCC2CCCN(C(=O)c3n[nH]c4c3CCC4)C2)c1` (configuration not stated), the cytotoxicity at 10 µM stood at 4.48%.

In the case of `Cc1ccccc1-n1cc(-c2ccnc(NC(CO)C(C)C)n2)cn1` (configuration not stated), the cytotoxicity at 10 µM is 7.12%.

In the case of `COc1ccc(CC(=O)N2CCc3nc(C(=O)N(C)C)sc3CC2)cc1`, the cytotoxicity at 10 µM was found to be 15.8%.

`O=c1[nH]c(CCN2CCN(CC(F)(F)F)CC2)nc2ccccc12`: the cytotoxicity at 10 µM amounted to 4.44%.

In the case of `CCC(CO)N(Cc1cccc(-n2cccn2)c1)Cc1cccs1` (configuration not stated), the cytotoxicity at 10 µM turned out to be 7.63%.

In the case of `Cc1ccc(-c2ncc(CN3CCN(S(N)(=O)=O)CC3)s2)o1`, the cytotoxicity at 10 µM is -3.41%.

Take `CCCc1n[nH]c(C2CN(C(=O)c3cncnc3C)CCO2)n1` (configuration not stated): the cytotoxicity at 10 µM is -12.9%.

Turning to `CC(=O)c1ccccc1C(=O)NCC1(CO)CC1`, the cytotoxicity at 10 µM is -18.9%.

With `COc1ccccc1CN1CCCCC1c1n[nH]cc1-c1cc(C)no1` (configuration not stated), the cytotoxicity at 10 µM was 13.6%.

For `c1cn2c(n1)CN(CC1CC1)CC(CN1CCOCC1)C2` (configuration not stated), the cytotoxicity at 10 µM is 1.49%.

For the compound `CC(c1ccco1)N(C)C(=O)NCCOc1ccc(C#N)cc1` (configuration not stated), the cytotoxicity at 10 µM is -2.98%.

For `Cc1n[nH]c(C2CN(C(=O)c3cc(C4CC4)[nH]n3)CCO2)n1` (configuration not stated), the cytotoxicity at 10 µM amounted to 0.192%.

`Cc1n[nH]c(C)c1NC(=O)CN1CCCC1Cn1cncn1` (configuration not stated): the cytotoxicity at 10 µM was 15.5%.

In the case of `O=C(NCc1cnn2cccnc12)c1cccc(CC2CCNCC2)c1`, the cytotoxicity at 10 µM was -44.5%.

Turning to `CCN1CCO[C@@H]2CN(C(=O)NCc3ccccc3)CC[C@@H]2C1`, the cytotoxicity at 10 µM is -117%.

As to `CN(Cc1n[nH]c2c1CCC2)C(=O)c1cc(-c2cccn2C)n[nH]1`, the cytotoxicity at 10 µM worked out at 5.12%.

Turning to `CC(C)c1nnc2ccc(N3CCCC(C(=O)Nc4nccs4)C3)nn12` (configuration not stated), the cytotoxicity at 10 µM was 3.86%.

As to `CCN(CC)C(=O)c1ccn(COc2ccc(F)cc2F)n1`, the cytotoxicity at 10 µM turned out to be 7.61%.

In the case of `Cc1cccc(CN2CCCC3(CCC(=O)N3CCN(C)C)CC2)n1` (configuration not stated), the cytotoxicity at 10 µM was -0.891%.

As for `CN1CCc2c(C#N)c(NCc3ccncc3)n3cnnc3c2C1`, the cytotoxicity at 10 µM is 10.8%.

`CSc1nccc(NCC2CNCCO2)n1` (configuration not stated): the cytotoxicity at 10 µM stood at 2.56%.

For `CC(=O)c1ccc(N2CCCC(CO)(CCOc3ccccc3)C2)nc1` (configuration not stated), the cytotoxicity at 10 µM stood at 3.15%.

As to `CCC(CO)NC(=O)Nc1cc(F)ccc1SCC(F)F` (configuration not stated), the cytotoxicity at 10 µM stood at 12.6%.

Turning to `Cn1nc(C(=O)N(CC(F)(F)F)c2cccc(Cl)c2)ccc1=O`, the cytotoxicity at 10 µM worked out at 7.48%.

Turning to `CCOCC(=O)N1Cc2nccn2CC(CN2CCCC2)C1` (configuration not stated), the cytotoxicity at 10 µM is -76.3%.

In the case of `CCC(c1ccncc1)N(C)S(C)(=O)=O` (configuration not stated), the cytotoxicity at 10 µM was -5.98%.

On to `COc1ncccc1CNC(=O)N(Cc1ccc(F)cc1F)C1CC1`, for which the cytotoxicity at 10 µM was found to be 0.139%.

In the case of `O=C(Cc1cc(-c2ccc3c(c2)OCO3)on1)NC1CCCC1`, the cytotoxicity at 10 µM is -2.34%.

As to `Cc1nc(C)n(CC2CN(CCc3ccccc3Cl)CCO2)n1` (configuration not stated), the cytotoxicity at 10 µM is -0.431%.

In the case of `Cc1cnn(C2CN(CCCOc3ccc(C#N)cc3)C2)c1`, the cytotoxicity at 10 µM amounted to 4.09%.

For the compound `COc1ccc(CNc2cc(-c3nc(C)no3)ccn2)c(OC)c1`, the cytotoxicity at 10 µM was determined as 9.07%.

With `Cc1ccc(OCC(O)CNC(=O)C2(c3ccc(F)cc3)CC2)cc1` (configuration not stated), the cytotoxicity at 10 µM was determined as 0.675%.

In the case of `Cn1ccnc1CN1CCN2C[C@H](Oc3cncnc3)C[C@H]2C1`, the cytotoxicity at 10 µM is 8.71%.

As for `Cc1cnn(CC2CCCN2CC(=O)NC2CCOCC2)c1` (configuration not stated), the cytotoxicity at 10 µM is -16%.

For the compound `CCS(=O)(=O)N1CCCn2c(nc(CN3CCCC3)cc2=O)C1`, the cytotoxicity at 10 µM was 1.88%.

Take `O=C(NCC1CCOCC1)c1cc(-c2cccnc2)c2cnccc2n1`: the cytotoxicity at 10 µM came to 13.2%.

`CN1CCN(C[C@@H]2CN(C(=O)c3ccccc3C#N)C[C@@H]2CO)CC1`: the cytotoxicity at 10 µM is -24.7%.

Turning to `NC(=O)C1Cn2ccnc2C2(CCN(C(=O)c3ccncc3)CC2)O1` (configuration not stated), the cytotoxicity at 10 µM is -103%.

Consider `CO[C@H]1CN(C(=O)c2cccnc2)[C@@H]2CCCO[C@H]12`, for which the cytotoxicity at 10 µM came out at 5%.

For `CC1CCC(NCCCN2CCOCC2)CC1` (configuration not stated), the cytotoxicity at 10 µM was -6.58%.

For `Cc1cc(NC(=O)[C@H]2CCCCN2C(=O)OC(C)(C)C)no1`, the cytotoxicity at 10 µM is -1.48%.

For `Cc1nc2ccccn2c1CN1C[C@@H](CN(C)CCO)[C@@H](CO)C1`, the cytotoxicity at 10 µM was -11.4%.

`CC(C)CN1CCC2(CCN(Cc3nccs3)CC2)C1=O`: the cytotoxicity at 10 µM is -5.77%.

With `CC(C)C(=O)NC1CCN(Cc2cccc3c2OCCO3)CC1`, the cytotoxicity at 10 µM is -0.818%.

For the compound `COc1ccc(C(=O)N2CCCCC2Cn2cccn2)c(F)c1` (configuration not stated), the cytotoxicity at 10 µM is -5.38%.

Take `COC1[C@@H]2CC[C@H]1CN(c1nc(C)nc3sccc13)C2` (some centres not stated): the cytotoxicity at 10 µM was 34%.

Consider `CCCc1nc(CNC(=O)Cc2csc(C)n2)cs1`, for which the cytotoxicity at 10 µM was -10.6%.

Take `CCCn1nc2c(cc1=O)CN(CC(=O)Nc1nnc(C)s1)CC2`: the cytotoxicity at 10 µM was -11.3%.

Regarding `CC1CN(CC(=O)NC2CCCC2)CCN1c1ccc2nncn2n1` (configuration not stated), the cytotoxicity at 10 µM is -1.58%.

With `Cc1nc(CN2CCCn3nc(CNC(=O)C4CCC4)cc3C2)co1`, the cytotoxicity at 10 µM is 3.26%.

Take `O=C(NC1CCc2ccccc2C1)C1CCN(Cc2ccco2)CC1` (configuration not stated): the cytotoxicity at 10 µM was -0.339%.

Consider `O=C(Nc1cccnc1-n1cccn1)N1CCCC(N2CCCC2)C1` (configuration not stated), for which the cytotoxicity at 10 µM stood at 8.53%.

Turning to `O=C(CO)N1CCC(c2ccnc(Nc3cc(C(F)(F)F)ccn3)n2)C1` (configuration not stated), the cytotoxicity at 10 µM was determined as 18%.

Regarding `CC(c1ccco1)N(C(=O)COc1ccc(C#N)cc1)C1CC1` (configuration not stated), the cytotoxicity at 10 µM is -6.6%.

For `COCCn1c2c(ccc1=O)CCN(C(=O)CC1CC1)CC2`, the cytotoxicity at 10 µM was found to be 2.24%.

With `O=C(Nc1cn[nH]c1)N1CCCCCC1c1ccncc1` (configuration not stated), the cytotoxicity at 10 µM was -3.4%.

As to `CCOc1ccc(C2SCC(=O)Nc3c2c(=O)[nH]n3C(CC)CC)cc1` (configuration not stated), the cytotoxicity at 10 µM came to 6.5%.

`COc1cc(C2(C(=O)NC3CCN(CC4CC4)CC3)CC2)ccc1C`: the cytotoxicity at 10 µM was -11.2%.

As to `CCCn1c(C)c(CC(=O)N(C)CCO)c2c1CC(C)(C)CC2=O`, the cytotoxicity at 10 µM was -3.64%.

For the compound `O=S(=O)(NCCN1CC=CC1)c1ccc(Cl)cc1`, the cytotoxicity at 10 µM is -6.04%.

As to `O=C(CNc1cc2c(cc1Cl)OCCCO2)NCc1ccc(F)cc1`, the cytotoxicity at 10 µM turned out to be 0.854%.

For the compound `O=C(Cc1ccc(F)cc1)NCC(O)(c1cccs1)C1CC1` (configuration not stated), the cytotoxicity at 10 µM was -39.3%.

Take `NC(=O)C1CCN(S(=O)(=O)c2cnn(-c3ccccc3)c2)CC1`: the cytotoxicity at 10 µM was found to be 8.51%.

Regarding `Cc1cnc(N2CCN3C[C@H](OCc4ccccn4)C[C@H]3C2)nc1`, the cytotoxicity at 10 µM was -1.68%.

For the compound `O=S(=O)(CCNC1CCc2ncnn2C1)c1ccccc1` (configuration not stated), the cytotoxicity at 10 µM is -5.58%.

In the case of `COc1ncnc2c1CCN(CC1CCOC1)CC2` (configuration not stated), the cytotoxicity at 10 µM was -68.9%.

With `O=C(CNC(=O)c1ccoc1)NCCOc1ccc2c(c1)CCC2`, the cytotoxicity at 10 µM was -7.98%.

As for `CN(C)CCCNCC1CCOC(C)(C)C1` (configuration not stated), the cytotoxicity at 10 µM is -8.02%.
